# Assay results: ChEMBL document CHEMBL1150225, “Cytotoxic cholestane glycosides from the bulbs of Ornithogalum saundersiae” (J Nat Prod, 2001)
# Test system: HL-60
# Experiment: Cytotoxicity against human HL60 cells after 72 hrs by MTT assay
# Assay type: functional, cell-based
# Conditions: HL-60, 72 h
# In short: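 HL-60 leukemia cells kept in RPMI 1640 with 10% fetal bovine serum, L-glutamine, 100 units/mL penicillin and 100 μg/mL streptomycin. Cells at 3 × 10^4 cells/mL exposed continuously to compound for 72 h. Growth read by MTT reduction. IC50 (50% inhibition) calculated from each compound's dose–response curve.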
row,SMILES,IC50
1,COc1cc(C(=O)O[C@H]2[C@H](O[C@@H]3[C@@H](OC(C)=O)[C@H](O[C@H]4C[C@H]5[C@@H]6CC=C7C[C@@H](O)CC[C@]7(C)[C@H]6CC[C@]5(C)[C@@]4(O)[C@H](C)C(=O)CCC(C)C)OC[C@@H]3O)OC[C@@H](O[C@@H]3O[C@H](CO)[C@@H](O)[C@H](O)[C@H]3O)[C@@H]2O)cc(OC)c1OC,14 nM
2,CC(C)CCC(=O)[C@@H](C)[C@@]1(O)[C@@H](O[C@@H]2OC[C@H](O)[C@H](O[C@@H]3OC[C@@H](O)[C@H](O)[C@H]3O)[C@H]2O)C[C@H]2[C@@H]3CC=C4C[C@@H](O)CC[C@]4(C)[C@H]3CC[C@@]21C,190 nM
3,COc1cccc2c1C(=O)c1c(O)c3c(c(O)c1C2=O)C[C@@](O)(C(=O)CO)C[C@@H]3O[C@H]1C[C@H](N)[C@H](O)[C@H](C)O1 [DOXORUBICIN],7.2 nM
4,COc1cc([C@@H]2c3cc4c(cc3[C@@H](O[C@@H]3O[C@@H]5CO[C@@H](C)O[C@H]5[C@H](O)[C@H]3O)[C@H]3COC(=O)[C@H]23)OCO4)cc(OC)c1O [ETOPOSIDE],25 nM
5,CN(Cc1cnc2nc(N)nc(N)c2n1)c1ccc(C(=O)N[C@@H](CCC(=O)O)C(=O)O)cc1 [METHOTREXATE],12 nM
